Bioassay records from PubChem.
XBP1 UPR activ: activators of adaptive XBP1 UPR arm, primary screen, cell-based, CHO-XBP1 luciferase reporter, luminescence, uHTS; 330,000 tested, 0.33% active; activation, % at 20 µM; IRE1-XBP1 UPR activation; percent of tunicamycin response, DMSO as zero;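 active means versus positive control, 20 µM dose yields 30% or more activation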
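Material – CHO cell line with stable XBP1 luciferase reporter · Buffer or medium – F12 plus 10% FBS · Compound – single point, 20 µM final compound, 1% DMSO · Schedule – 16-18 h cell attachment at 37 °C, then 6 h compound exposure · Signal – Steady-Glo luminescence read · Benchmarks – high control tunicamycin 10 µg/mL final, low control DMSO vehicle only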
Beta2AR agonist: beta2AR agonists driving receptor internalization, primary screen, cell-based, FAP fluorogen, flow cytometry | Am2.2-beta2AR cells | AID 504454, 2011 | 340,000 tested, 0.43% active | response, % (test concentration not listed) | Beta-2 adrenergic receptor (Homo sapiens), P07550;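 active means response above a set limit, near 3 SD of response in nonfluorescent compounds, cut at about 42% in these data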
MDM2 E3 inh: MDM2-luciferase reporter signal enhancers, primary screen, MDM2 E3 ligase inhibitor project, cell-based, luminescence, 1536-well; E3 ubiquitin-protein ligase Mdm2 (Homo sapiens), Q00987; cell-based MDM2 ubiquitination luciferase reporter, 2 h; 0 = plate control, 100 = twice control, blank-subtracted; signal enhancement, % at 5 µM; 210,000 tested, 0.11% active; AID 1230, 2008;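 active means signal enhancement of 30% or more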;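 further: luminescence tracks abundance of the self-degrading MDM2-luciferase fusion protein; higher signal means inhibition of MDM2 E3 ligase activity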
Target sequence (Q00987 whole entry, looked up, the tested form may be a part): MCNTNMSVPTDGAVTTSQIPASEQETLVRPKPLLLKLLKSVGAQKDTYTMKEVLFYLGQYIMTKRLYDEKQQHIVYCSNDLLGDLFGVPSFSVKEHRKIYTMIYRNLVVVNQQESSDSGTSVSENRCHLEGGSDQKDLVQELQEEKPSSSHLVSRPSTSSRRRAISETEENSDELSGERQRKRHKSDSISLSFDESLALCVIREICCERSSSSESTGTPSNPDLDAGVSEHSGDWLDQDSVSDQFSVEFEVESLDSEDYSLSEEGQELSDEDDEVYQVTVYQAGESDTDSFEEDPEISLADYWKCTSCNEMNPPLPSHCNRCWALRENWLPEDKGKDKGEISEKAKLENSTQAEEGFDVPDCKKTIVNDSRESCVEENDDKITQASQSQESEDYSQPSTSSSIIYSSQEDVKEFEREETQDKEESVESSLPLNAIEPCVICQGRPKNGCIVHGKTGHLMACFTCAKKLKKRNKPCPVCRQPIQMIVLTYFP
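Material: Stable MDM2–luciferase fusion reporter cells | Amount: 2000 cells seeded into each well | Dosing: One concentration, 5 µM, with 0.2% DMSO | Incubation: 4 h cell settling then 2 h compound exposure, 37 °C | Measured by: Luciferase luminescence | Read-out basis: % enhancement relative to plate controls after blank subtraction | Benchmarks: Control and blank well means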
Mdm2 MdmX PPI: inhibitors of human Mdm2-MdmX association, primary screen, cell-based, luminescence, split luciferase, SaOS-2, uHTS; Protein Mdm4 (Homo sapiens) + E3 ubiquitin-protein ligase Mdm2 (Homo sapiens), …; SaOS-2 split-luciferase Mdm2/MdmX complementation; inhibition, % at 8 µM; 330,000 tested, 3% active; AID 485346, 2010;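 active means inhibition of at least 50% at 8 µM in the primary screen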
Dynein cargo inh: inhibitors of GR-EGFP nuclear translocation, primary screen, dynein cargo transport inhibitor project, imaging, high-content, 3617.4 mouse cells; test concentration mostly 20 µM; stimulated with dexamethasone, 1 µM; stronger effect = lower value; z-score, hits read low; 220,000 tested, 0.47% active; AID 1381, 2008;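 active means plate z-score of nuclear minus cytoplasmic receptor signal below a set negative limit, without overly bright fluorescence or cell loss, cut at about -3.5 in these data, passing the limit was not always enough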;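 further: z-score of nuclear minus cytoplasmic ring GR-EGFP intensity difference per well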
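Schedule: 48 h induction, then 1 h compound, then 30 min agonist, 37 °C. Buffer or medium: tetracycline-free induction medium containing charcoal-stripped FBS. Reagent: 1.0 µM final dexamethasone stimulus. Evaluation: nuclear versus cytoplasmic GR-EGFP signal, averaged per well. Signal: high-content fluorescence imaging after fixation.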
CHOP UPR activ: activators of apoptotic CHOP UPR arm, primary screen, cell-based, CHO-CHOP luciferase reporter, luminescence, uHTS; activation, % at 10 µM; 330,000 tested, 0.34% active; UPR activation; percent of tunicamycin response over DMSO baseline;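 active means at 10 µM dose, activation of 40% or more, normalized to positive control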
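System: CHO-CHOP luciferase reporter cell line | Buffer or medium: F12 medium containing 10% fetal bovine serum | Doses: One dose, 10 µM in 0.5% DMSO | Times: 6 h compound exposure at 37 °C after overnight seeding | Signal: Luciferase luminescence | Read-out: % activation vs tunicamycin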
UPR XBP1 confirm: IRE1-XBP1 UPR arm activators, confirmation, cell-based, CHO-XBP1 luciferase reporter, luminescence, single concentration. activation, % at 20 µM. shares compounds with XBP1 UPR activ. AID 485299, 2010. 1,000 tested, 63% active;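 active means reporter signal at least 30% of the positive control's activation in two or more of four replicate wells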
Mdm2 MdmX conf: Mdm2-MdmX complex disruptors, retested hits, confirmation, luminescence, single concentration | Mdm2-MdmX binding, luminescent assay | inhibition, % at 8 µM | shares compounds with Mdm2 MdmX PPI | AID 489028, 2010 | 10,000 tested, 55% active; in the data active means inhibition above about 40%
FLuc counter: full-length luciferase signal inhibition, confirmation, counter-screen for Mdm2/MdmX interaction inhibitor project, cell-based, single concentration, SaOS-2. AID 504607, 2011. SaOS-2 full-length luciferase counterscreen, luminescence. inhibition, % at 8 µM. 6,200 tested, 77% active. shares compounds with Mdm2 MdmX PPI;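 active means mean inhibition at 8 µM reaching about 37%, which flags the compound as non-specific, limit read from the data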;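 further: p53-null SaOS-2 cells with luciferase driven by a doxycycline-inducible promoter; compound on cells about two nights before reading with doxycycline added after day one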
B2AR ag CP1: beta2AR agonists via receptor internalization, confirmation, cell-based, FAP fluorogen, flow cytometry, single point, cherry pick 1. 1,100 tested, 25% active. Am2.2-beta2AR cells, FAP surface receptor; stronger effect = lower value. shares compounds with Beta2AR agonist. percent response (surface receptor), % at 10 µM;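 active means surface receptor percent response at or below 58%, roughly 3 SD from nonfluorescent compounds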
FAP fluor counter: flagged in Am2.2 fluorescence counterscreen for beta-2AR agonists | Am2.2 cells, FAP fluorogen flow cytometry; stronger effect = lower value | 1,100 tested, under 10 active | shares compounds with Beta2AR agonist | AID 588765 | calls only at 10 µM;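 active means percent response below a set limit in fluorescence channel 1 and below 50% in channel 8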
Hits are given with their value; . = inactive; / = no result given. Hits are enriched below; roughly 3.7% of the tested compounds scored in any of these assays.

SMILES	XBP1 UPR activ	Beta2AR agonist	MDM2 E3 inh	Mdm2 MdmX PPI	Dynein cargo inh	CHOP UPR activ	UPR XBP1 confirm	Mdm2 MdmX conf	B2AR ag CP1	FAP fluor counter	others
Cc1ccc(Nc2nc(-c3c(C)nc4ccccn34)cs2)cc1	41	43	.	89	.	.	35	73	.	.	FLuc counter=81
Cc1cc(Br)ccc1NC(=O)CN1CCN(c2ccccn2)CC1	.	.	/	.	/	.	/	/	/	/
Cn1nnnc1Sc1ncnc2scc(-c3ccc(Cl)cc3)c12	46	85	/	100	/	.	113	99	6.3	.	FLuc counter=52
O=C(N/N=C/c1ccc(Br)s1)c1ccco1	.	.	.	.	.	.	/	/	/	/
N=c1n(CC(=O)c2ccc([N+](=O)[O-])cc2)c2ccccc2n1Cc1ccccc1	140	98	.	.	.	.	.	/	40	.
COc1cccc(-c2ncc3ccccc3c2COC(=O)c2ccc(F)cc2)c1	.	.	/	.	/	.	/	/	/	/
Cc1cc(S(=O)(=O)N2CCCC2)ccc1OCC(=O)Nc1ccc(C(N)=O)cc1	.	.	/	.	/	.	/	/	.	.
O=C(CCN1C(=O)/C(=C/c2ccccc2Cl)SC1=S)NN1CCOCC1	.	.	/	.	/	.	/	/	/	/
N=c1n(CC(=O)c2ccc([N+](=O)[O-])cc2)c2ccccc2n1Cc1ccc(Cl)cc1	165	91	.	.	.	.	59	/	37	.
COc1ccc(N2CCc3c(C)nc4c(OC)cc(OC)cc4c32)c(OC)c1	.	.	.	.	.	.	/	/	/	/
CCN(c1ccccc1C(=O)O)S(=O)(=O)c1ccc2[nH]c(=O)[nH]c2c1	.	.	/	.	/	.	/	/	/	/
Cc1cccc(OCc2n(CC(=O)OC3CC(C)CCC3C(C)C)c3ccccc3[n+]2C)c1 (stereo unspecified)	32	.	.	94	.	.	.	96	.	.	FLuc counter=56
CCOC(=O)c1nnc(-c2ccc(C)cc2)nc1Oc1ccccc1Cl	37.0	.	.	51.0	.	.	48.6	.	/	/
CNC(=S)N/N=C1\C(=O)c2cccc3cccc1c23	33	.	.	87	.	.	.	.	.	.
COc1ccc(-c2nc3scc(-c4ccc(OC)c(OC)c4)c3c(=O)o2)cc1	41	51	.	.	.	.	47	/	.	.
CCCCCCCCCCOC(=O)Cn1c(COc2ccccc2OC)[n+](C)c2ccccc21	77	.	/	100	/	.	52	89	.	.	FLuc counter=.
COc1ccccc1C(=O)Nc1ccc2oc(-c3ccc(F)cc3)nc2c1	.	.	.	.	.	.	/	/	.	.
